Key:
Human DJ-1 [1] = molecular target: T1, Human DJ-1 (Homo sapiens, UniProt Q99497); assay: In vitro glyoxalase activity assay with phenylglyoxal as substrate; format: biochemical
T1 sequence (Q99497 1-189): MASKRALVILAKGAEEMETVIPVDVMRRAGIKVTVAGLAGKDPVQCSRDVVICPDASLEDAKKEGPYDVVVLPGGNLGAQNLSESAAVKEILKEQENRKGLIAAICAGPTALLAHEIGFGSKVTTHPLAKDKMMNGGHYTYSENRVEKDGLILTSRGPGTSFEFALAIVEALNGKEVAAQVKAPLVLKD
Procedure, shortened: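 Recombinant DJ-1 0.5 μM with phenylglyoxal 2 μM in 100 mM potassium phosphate pH 7.0, 1% DMSO; compound 1.0 nM–30 μM. Initial velocities were taken from the loss of absorbance at 250 nm. Activity was expressed as the velocity ratio with versus without inhibitor, and sigmoidal fits gave the inhibition constant.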

DJ-1 in HeLa cells [2] = molecular target: T2, DJ-1 in HeLa cells (Homo sapiens, UniProt Q99497); assay: Cellular thermal shift assay; format: cell-based; conditions: thermal treatment at 63 °C
T2 sequence (Q99497 1-189): T1 sequence (Q99497 1-189)

DJ-1 in HeLa cells [3] = molecular target: T2, DJ-1 in HeLa cells; assay: CML-modified protein by western blot in HeLa cells; format: cell-based; conditions: highest concentration employed
Procedure, shortened: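 HeLa cells (1.5×10^5 per well) were grown 24 h in DMEM with 10% FBS, starved 20 h in 0.5% FBS, then exposed 3 h to compound in 0.5% FBS with 0.2% DMSO. DJ-1 knockout HeLa cells were also used. RIPA lysates went to SDS-PAGE and nitrocellulose. The anti-CML blot was read by HRP chemiluminescence; DJ-1 and β-actin were detected by Cy5 fluorescence.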

DJ-1 in HEK293 cells = assay: Glyoxalase/deglycase activity in cells: CML-modified proteins by western blot; format: cell-based, human; conditions: glyoxal 2 mM
Procedure, shortened: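 HEK293 cells (2×10^5 per 6 cm dish) were cultured 3 days in DMEM with 10% FBS, then starved 20 h in 1% FBS. Treatment was 3 h in DMEM with 1% FBS, 0.2% DMSO and compound, with or without glyoxal (2 mM). Lysates underwent SDS-PAGE, nitrocellulose transfer and immunoblotting for carboxymethyl lysine, DJ-1 and β-actin, detected with HRP secondaries.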

Human DJ-1 [4] = molecular target: T1, Human DJ-1; assay: Binding affinity and thermodynamics by ITC
Procedure, shortened: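 Recombinant human DJ-1 (E. coli-expressed) dialysed into PBS to remove DTT; compounds in the same PBS with 5% DMSO. Titrations at 25 °C with protein in the cell and compound in the syringe: DJ-1 20 μM against compound 200 μM (muteins: protein 100 μM, compound 1 mM). Isotherms fitted to a one-site binding model.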

Human DJ-1 [5] = molecular target: T1, Human DJ-1; assay: Thermal stability of DJ-1 by DSF; format: binding; conditions: DJ-1 10 μM, compound 50 μM
Procedure, shortened: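 Tag-free DJ-1 (10 μM) with compound (50 μM) in PBS, 0.01% Tween 20 and 2.5% DMSO, with SYPRO Orange dye (excitation 470 nm, emission 570 nm). Samples were heated from 30 to 85 °C at 2 °C/min. TM was taken from the inflection point of the derivative unfolding curve and compared with unbound protein.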

O=C1Nc2ccccc2C1=O [compound 1, 1H-indole-2,3-dione]
IC50 (Human DJ-1 [1]): 13 µM | stabilization of the soluble form of DJ-1 in cells (DJ-1 in HeLa cells [2]): concentration-dependent stabilization | intensity of a protein modified with CML (DJ-1 in HeLa cells [3]): clearly increases | intensity of bands of proteins modified with CML compared with DMSO control (DJ-1 in HEK293 cells): increased significantly | Kd (Human DJ-1 [4]): 3.2 ± 0.1 µM | enthalpic efficiency (EE) (Human DJ-1 [4]): 1.1 kcal/mol | ΔH of binding (Human DJ-1 [4]; ITC, 25 °C): -11.6 ± 0.1 kcal/mol | −TΔS of binding (Human DJ-1 [4]; ITC, 25 °C): 4.1 kcal/mol | ΔTM, thermal stabilization with respect to the unbound protein (Human DJ-1 [5]): 1.8 °C

From article PMC6370461 (ACS chemical biology, 2018)
